Experimental data of several laboratories.
Compare with care: the assays were run in different laboratories.
Cell line: NCI-H460
Effect on: cell growth or viability

Structure (SMILES)	method	tested at	time	quantity	value
COc1ccc(C(=O)/C=C/c2cc3c(cc2Br)OCO3)cc1S(N)(=O)=O	SRB	10 µM	–	inhibition	100%
C=C(c1ccc(C(=O)O)cc1)c1cc2c(cc1C)C(C)(C)CCC2(C)C	MTT	–	72 h	EC50	52000 nM
C=CC(=O)Nc1cc(Nc2nc(N3CCc4sccc4C3)c3cccnc3n2)c(OC)cc1N1CCOCC1	MTT	–	–	IC50	> 50000 nM
COc1cc(-c2ccc(-c3ccc(C(=N)N)nc3)s2)cc(OC)c1OC	SRB	–	–	GI50	2100 nM
CCc1n(Cc2ccc3ccccc3n2)cc[n+]1Cc1ccc2ccccc2n1	SRB	–	–	TGI	11900 nM
CS(=O)(=O)CCNCc1ccc(-c2ccc3ncnc(Nc4ccc(OCc5cccc(F)c5)c(Cl)c4)c3c2)o1	MTT	–	72 h	EC50	32000 nM
COc1ccc(C(=O)/C=C/c2cccc3ccccc23)cc1S(N)(=O)=O	SRB	–	48 h	GI50	1800 nM
COc1cc(N(C)CCN(C)C)c(NC(=O)C=C(C)C)cc1Nc1nc(Nc2cnn(C)c2)c2sccc2n1	MTT	–	–	IC50	1320 nM
CCCCc1n(Cc2ccc3ccccc3n2)cc[n+]1Cc1ccc2ccccc2n1	SRB	–	–	TGI	11600 nM
COc1ccccc1/C=C/C(=O)c1ccc(OC)c(S(N)(=O)=O)c1	SRB	–	48 h	GI50	2100 nM
C=CC(=O)Nc1cc(Nc2nc(N3CCc4sccc4C3)c3cccnc3n2)c(OC)cc1N1CCSCC1	MTT	–	–	IC50	229 nM
COc1cccc(Oc2ccccc2NC(=O)CNC(=O)c2cccc3ccccc23)c1	SRB	–	48 h	GI50	295 nM
COc1ccc(C(=O)/C=C/c2cccc(Cl)c2)cc1S(N)(=O)=O	SRB	10 µM	–	inhibition	97%
C=C(Cl)C(=O)Nc1cc(Nc2nc(N3CCCC3)c3sccc3n2)c(OC)cc1N(C)CCN(C)C	MTT	–	–	IC50	6480 nM
CCCc1n(Cc2ccc3ccccc3n2)cc[n+]1Cc1ccc2ccccc2n1	SRB	–	–	TGI	11700 nM
Cc1cc(C)n(C(=S)[S][Au][PH](CCCCCC[PH]([Au][S]C(=S)n2nc(C)cc2C)(c2ccccc2)c2ccccc2)(c2ccccc2)c2ccccc2)n1	SRB	–	–	GI50	638 nM
COc1ccc(C(=O)/C=C/c2cccnc2)cc1S(N)(=O)=O	SRB	–	48 h	GI50	9100 nM
C=C(Cl)C(=O)Nc1cc(Nc2nc(N3CCOCC3)c3sccc3n2)c(OC)cc1N(C)CCN(C)C	MTT	–	–	IC50	1840 nM
c1ccc2cc(Cn3cc[n+](Cc4ccc5ccccc5c4)c3)ccc2c1	SRB	–	–	TGI	10400 nM
COc1ccc(C(=O)/C=C/c2ccc3ccccc3c2)cc1S(N)(=O)=O	SRB	10 µM	–	inhibition	98%
C=CC(=O)Nc1cccc(Oc2nc(Nc3ccc(N4CCN(C)CC4)cc3)nc3ccsc23)c1	MTT	–	–	IC50	642 nM
